The source made the active and inactive calls. The calls are words filed in the database; no cut-off is given here.
Key:
[1] = tested on: Plasmodium falciparum; test: Inhibition of Plasmodium falciparum-mediated human hemoglobin degradation at 100 uM; assay type: functional, organism-based
[2] = tested on: Plasmodium falciparum; test: Antimalarial activity against chloroquine-sensitive Plasmodium falciparum 3D7 infected in human O+ erythrocytes after 72 hrs by SYBR Green-1 fluorescence based assay; assay type: functional, organism-based; conditions: 3D7, 72 h
How it was run: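 P. falciparum 3D7 kept in O+ human erythrocytes, 4% hematocrit, RPMI 1640 with Albumax, hypoxanthine and gentamicin, 37 °C under 5% O2/5% CO2/90% N2. Sorbitol-synchronized rings were plated at 2% hematocrit, 1% parasitemia with drug 0–10^-4 M (0.4% DMSO final), triplicate wells, 72 h. SYBR Green I read at ex 497/em 520 nm. IC50 by visual matching of 50% growth inhibition.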

[3] = tested on: Plasmodium falciparum; test: Resistance index, ratio of IC50 for Plasmodium falciparum Dd2 to IC50 for Plasmodium falciparum 3D7; assay type: functional
How it was run: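 Ratio of IC50 against Dd2 to IC50 against 3D7. Both IC50s come from the same 72 h SYBR Green I assay: sorbitol-synchronised rings, 2% hematocrit, 1% parasitemia, 0 to 10^-4 M in triplicate, 0.4% final DMSO. Each IC50 taken by visual matching of 50% growth inhibition.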

[4] = Selectivity index, ratio of TC50 for human HeLa cells to IC50 for Plasmodium falciparum 3D7; assay type: toxicity, cell-based
How it was run: (§1)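 Selectivity index was TC50 (24 h MTT in HeLa or L929) divided by IC50 against 3D7 (72 h SYBR Green I growth assay).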

[5] = tested on: Plasmodium falciparum; test: Antimalarial activity against chloroquine-resistant Plasmodium falciparum Dd2 infected in human O+ erythrocytes after 72 hrs by SYBR Green-1 fluorescence based assay; assay type: functional, organism-based; conditions: Dd2, 72 h
How it was run: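 Ring-stage culture (5% sorbitol synchronised) plated at 2% hematocrit, 1% parasitemia in RPMI 1640 with 0.5% Albumax, hypoxanthine, gentamicin; 37 °C, 5% O2/5% CO2/90% N2. Compounds from DMSO stock, final 0.4% DMSO, 0 to 10^-4 M, triplicate wells. 72 h, then SYBR Green I fluorescence (ex 497/em 520 nm). IC50 by visual matching of 50% growth inhibition.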

[6] = Selectivity index, ratio of TC50 for mice (Mus musculus) L929 cells to IC50 for Plasmodium falciparum 3D7; assay type: toxicity, cell-based; how it was run: as §1
[7] = tested on: L929; test: Cytotoxicity against mouse L929 cells assessed as cell viability after 24 hrs by MTT assay; assay type: cell-based; conditions: l929, 24 h
How it was run: (§2)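 HeLa and L929 cells were grown in RPMI with 10% FBS, seeded at 10⁴ cells/well overnight, then exposed to drug for 24 h at 37 °C, 5% CO2. DMSO at 10% final was the positive control. MTT was added for 4 h, then formazan was dissolved in DMSO and read at 570 nm. TC50 was taken from dose-response curves.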

[8] = tested on: HeLa; test: Cytotoxicity against human HeLa cells assessed as cell viability after 24 hrs by MTT assay; assay type: cell-based; how it was run: as §2

SMILES | IC50 [2] [µM] | inhibition [1] | other results
COc1cc(/C=C/C(=O)c2ccc(Cl)cc2)cc(OC)c1OC | 4.6 | inactive | Ratio IC50 [3]: 2.5; selectivity ratio [4]: 3; IC50 [5]: 11.5 µM; selectivity ratio [6]: 2.8
COc1ccc(/C=C/C(=O)c2ccc(Cl)cc2)c(OC)c1 | 6 | inactive | Ratio IC50 [3]: 1.1; selectivity ratio [4]: > 16.6; IC50 [5]: 6.8 µM; selectivity ratio [6]: 14.6
COc1ccc(/C=C/C(C)=O)c(OC)c1 | 48.5 | inactive | –
C=CC(C)(C)c1cc(/C=C/C(=O)c2ccc(O)cc2)c(OC)cc1O [LICOAGROCHACONE A] | 4.1 | inactive | –
COc1cc(OC)c(OC)cc1/C=C/C(=O)c1ccc(I)cc1 | 2 | inactive | Ratio IC50 [3]: 3.7; Activity [7]: Non-toxic; selectivity ratio [4]: 50; IC50 [5]: 7.5 µM; Activity [8]: Non-toxic; selectivity ratio [6]: > 50
COc1cc(OC)c(OC)cc1/C=C/C(=O)c1ccc(Br)cc1 | 1.8 | inactive | Ratio IC50 [3]: 2.8; Activity [7]: Non-toxic; selectivity ratio [4]: 31.7; IC50 [5]: 5 µM; Activity [8]: Non-toxic; selectivity ratio [6]: 55.6
COc1cc(OC)c(OC)cc1/C=C/C(=O)c1ccc(Cl)cc1 | 4 | inactive | Ratio IC50 [3]: 1.7; selectivity ratio [4]: 9; IC50 [5]: 6.9 µM; selectivity ratio [6]: 8.3
C=CCn1cc(/C(=C\C(=O)c2ccc(Br)cc2)c2cc(OC)c(OC)cc2OC)c2ccccc21 | 17.5 | inactive | –
COc1ccc(C(=O)/C=C/c2ccc(Cl)c(Cl)c2)cc1 | > 200 | inactive | –
COc1ccc(C(=O)/C=C/c2ccc(Cl)cc2)cc1 | 88 | inactive | –
CCN(CC)CCCC(C)Nc1ccnc2cc(Cl)ccc12 (centres undefined) | – | inactive | –
COc1cc(OC)c(OC)cc1/C=C/C(=O)c1ccc(-c2ccc(Br)cc2)cc1 | 47 | inactive | –
COc1cc(OC)c(OC)cc1/C=C/C(=O)/C=C/c1ccc(Br)cc1 | 18 | inactive | –
O=C(/C=C/c1ccc(Cl)cc1)c1ccc(Cl)cc1 [4',4-DICHLOROCHALCONE] | 65 | inactive | –
COc1cc(OC)c(OC)cc1/C=C/C=C/C(=O)c1ccc(Br)cc1 | 12.2 | inactive | –

Second part, led by results:

IC50 [2] [µM] | SMILES | inhibition [1] | other results
8.6 | COc1cc(OC)c(C(CC(=O)c2ccc(Cl)cc2)c2c[nH]c3ccccc23)cc1OC (centres undefined) | inactive | –
78 | O=C(/C=C/c1ccc(Cl)cc1)c1ccc([N+](=O)[O-])cc1 | inactive | –
8 | COc1cc(OC)c(/C=C/C(=O)c2ccc(Cl)cc2)c(OC)c1 | inactive | –
50 | O=C(/C=C/c1ccc(Cl)cc1)c1ccc(Br)cc1 | inactive | –
170 | O=C(/C=C/c1cccs1)c1ccc([N+](=O)[O-])cc1 | inactive | –
28.8 | COc1ccc(/C=C/C(=O)c2ccc(Cl)cc2)cc1 | inactive | –
> 20 | COc1cc(OC)c(OC)cc1/C=C/C(=O)c1ccc(Cl)c(Cl)c1 | inactive | –
7.8 | COc1cc(OC)c(OC)cc1/C=C/C(=O)c1ccc(OC)c(OC)c1OC | inactive | –
75 | C=CCOc1ccc(C(=O)/C=C/c2ccc(Cl)cc2)cc1 | inactive | –
8.4 | C=CCn1cc(C(CC(=O)c2ccc(Cl)cc2)c2cc(OC)c(OC)cc2OC)c2ccccc21 (centres undefined) | inactive | –
30 | O=C(/C=C/c1ccc(Cl)cc1)c1ccc(O)cc1 | inactive | –
> 100 | COc1cc(OC)c(OC)cc1/C=C/C(=O)c1ccc(C#N)cc1 | inactive | –
> 200 | COc1cc(OC)c(OC)cc1/C=C/C(=O)c1ccc([N+](=O)[O-])cc1 | inactive | –
11.5 | COc1ccc(C(=O)/C=C/c2cc(OC)c(OC)cc2OC)cc1 | inactive | –
64 | COc1cc(OC)c(OC)cc1CCC(=O)c1ccc(Cl)cc1 | inactive | –
> 200 | O=C(/C=C/c1ccco1)c1ccc([N+](=O)[O-])cc1 | inactive | –
97.9 | O=C(/C=C/c1ccc(Cl)cc1)c1ccc2c(c1)OCO2 | inactive | –
50 | COc1cc(OC)c(OC)cc1CCC(O)c1ccc(Cl)cc1 (centres undefined) | inactive | –

Reference: ChEMBL document CHEMBL1287658, “Reinvestigation of structure-activity relationship of methoxylated chalcones as antimalarials: synthesis and evaluation of 2,4,5-trimethoxy substituted patterns as lead candidates derived from abundantly available natural β-asarone” (Eur J Med Chem, 2010)
